The nature of data set [1]: Drug metabolism in human liver microsome at 10 uM after 30 mins by LC-MS analysis. The format is ADME. The following applies: liver microsomes, read-out: Drug metabolism.
A short description of data set [2]: Drug metabolism in mouse liver microsome at 10 uM after 30 mins by LC-MS analysis. The following applies: liver microsomes, read-out: Drug metabolism. The class given is ADME.
A short description of data set [3]: Inhibition of WNT signaling in human 7dF3 cells preincubated at 20 uM for 2 hrs before beta-estradiol addition measured after 24 hrs by luciferase reporter assay. The class given is cell-based.
The nature of data set [4]: Cytotoxicity against human 7dF3 cells. The class given is cell-based.
Another data set can be described thus: cells. The class given is cell-based. The following applies: Homo sapiens, 7dF3.
A short description of data set [5]: Dissociation constant, pKa of the compound. The class given is physicochemical.
A short description of data set [6]: Inhibition of WNT signaling in human T-Rex HEK293 Tet-O cells harboring constitutively active deltaN-LRP6 after 4 days by luciferase reporter assay. The format is cell-based. The following applies: HEK293, 96 h. An outline of the steps: (§1)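 HEK293 T-Rex Tet-O cells stably carrying TCF-firefly luciferase-IRES-GFP reporter plus Tet-inducible cDNA (ΔN-LRP6, Dvl2, Axin-GID, ΔN-β-catenin or VP16-TCF4) introduced by FLP-FRT recombination; seeded from frozen at 40 000/well; day 3 compound added, eight concentrations 30 μM to 14 nM (final), with doxycycline hyclate; day 4 cells lysed, firefly luciferase luminescence read.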
Background: Reporter assays use an easily measured gene product as a stand-in for the process of interest.

A short description of data set [7]: Inhibition of WNT signaling in human T-Rex HEK293 Tet-O cells harboring Dvl2 after 4 days by luciferase reporter assay. The class given is cell-based. The following applies: HEK293, 96 h. An outline of the steps: as §1
Data set [8] is described as follows: Inhibition of WNT signaling in human T-Rex HEK293 Tet-O cells harboring dominant negative form of Axin GSK3beta-interacting domain after 4 days by luciferase reporter assay. Conditions: HEK293, 96 h. The class given is cell-based. An outline of the steps: as §1
A short description of data set [9]: Inhibition of WNT signaling in human T-Rex HEK293 Tet-O cells harboring degradation resistant form of beta-catenin after 4 days by luciferase reporter assay. The class given is cell-based. The following applies: HEK293, 96 h. The gist of the method: as §1
Data set [10] is described as follows: Inhibition of WNT signaling in human T-Rex HEK293 Tet-O cells harboring constitutively active VP16-TCF in absence of beta-catenin after 4 days by luciferase reporter assay. The class given is cell-based. Conditions: HEK293, 96 h. The gist of the method: as §1
A short description of data set [11]: Aqueous solubility of the compound. The format is physicochemical. The following applies: buffer.
The nature of data set [12]: Apparent permeability in human Caco2 cells after 2 hrs by LC-MS/MS analysis. The format is ADME, cell-based, Caco-2. Conditions: caco-2, 2 h.
Data set [13] addresses Voltage-gated inwardly rectifying potassium channel KCNH2 (Homo sapiens, UniProt Q12809). Description: Inhibition of human ERG.
The target of the next data set is Cytochrome P450 2C9 (Homo sapiens, UniProt P11712). Description: Inhibition of CYP2C9 (unknown origin). Conditions: human. The class given is ADME.
A further data set deals with T1, Cytochrome P450 1A2 (Homo sapiens, UniProt P05177).
T1 sequence (P05177 whole entry): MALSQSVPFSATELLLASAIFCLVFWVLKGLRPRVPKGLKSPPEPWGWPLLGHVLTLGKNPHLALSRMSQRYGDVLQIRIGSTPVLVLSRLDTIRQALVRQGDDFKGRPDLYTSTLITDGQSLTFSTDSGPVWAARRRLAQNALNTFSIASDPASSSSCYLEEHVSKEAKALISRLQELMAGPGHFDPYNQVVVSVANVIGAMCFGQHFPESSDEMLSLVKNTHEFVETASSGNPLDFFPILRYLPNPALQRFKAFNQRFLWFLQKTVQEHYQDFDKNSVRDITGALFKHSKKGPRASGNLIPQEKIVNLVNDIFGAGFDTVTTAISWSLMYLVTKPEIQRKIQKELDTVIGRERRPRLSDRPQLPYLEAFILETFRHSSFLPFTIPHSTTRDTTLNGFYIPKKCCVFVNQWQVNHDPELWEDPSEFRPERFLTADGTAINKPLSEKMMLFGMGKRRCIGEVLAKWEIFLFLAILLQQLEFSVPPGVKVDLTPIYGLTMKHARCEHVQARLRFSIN
Description: Inhibition of CYP1A2 (unknown origin). The format is ADME.

The target in another data set is T2, Cytochrome P450 2C8 (Homo sapiens, UniProt P10632).
T2 sequence (P10632 whole entry): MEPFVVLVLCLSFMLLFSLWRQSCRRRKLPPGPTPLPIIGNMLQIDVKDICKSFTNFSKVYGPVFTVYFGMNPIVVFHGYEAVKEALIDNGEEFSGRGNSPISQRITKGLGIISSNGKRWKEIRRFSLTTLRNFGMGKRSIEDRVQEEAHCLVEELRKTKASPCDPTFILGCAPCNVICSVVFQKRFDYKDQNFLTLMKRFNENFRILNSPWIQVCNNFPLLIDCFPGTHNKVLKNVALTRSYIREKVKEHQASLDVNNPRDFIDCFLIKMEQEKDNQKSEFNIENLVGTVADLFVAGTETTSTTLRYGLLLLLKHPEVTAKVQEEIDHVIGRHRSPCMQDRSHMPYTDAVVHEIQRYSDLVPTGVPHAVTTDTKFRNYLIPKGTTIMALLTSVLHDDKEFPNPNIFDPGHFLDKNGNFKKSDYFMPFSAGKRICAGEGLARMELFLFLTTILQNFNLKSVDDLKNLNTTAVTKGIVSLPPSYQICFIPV
The data set is described as follows: Inhibition of CYP2C8 (unknown origin). The format is ADME.

The target of a further data set is Cytochrome P450 3A4 (Homo sapiens, UniProt P08684). The data set is described as follows: Inhibition of CYP3A4 (unknown origin). The class given is ADME.
Another data set has as its target Cytochrome P450 2C19 (Homo sapiens, UniProt P33261). Description: Inhibition of CYP2C19 (unknown origin). The class given is ADME.
Another data set concerns the target Cytochrome P450 2D6 (Homo sapiens, UniProt P10635). Description: Inhibition of CYP2D6 (unknown origin). The format is ADME.

Here are results for 1 compound from ChEMBL document CHEMBL3407438, “Discovery of potent, orally bioavailable, small-molecule inhibitors of WNT signaling from a cell-based pathway screen” (J Med Chem, 2015).

Calls of active or inactive are those of the source. The rule behind the calls is not given here.

What is called IC50 is the concentration that gives 50% inhibition. A low value points to higher potency. The pKa is the negative logarithm of the acid dissociation constant. What is called solubility is the concentration that dissolves in the medium under given conditions. A low value points to a poorly soluble substance. The term Papp denotes a coefficient for how fast a substance crosses the barrier.

Sequence of Voltage-gated inwardly rectifying potassium channel KCNH2 (Q12809 whole entry): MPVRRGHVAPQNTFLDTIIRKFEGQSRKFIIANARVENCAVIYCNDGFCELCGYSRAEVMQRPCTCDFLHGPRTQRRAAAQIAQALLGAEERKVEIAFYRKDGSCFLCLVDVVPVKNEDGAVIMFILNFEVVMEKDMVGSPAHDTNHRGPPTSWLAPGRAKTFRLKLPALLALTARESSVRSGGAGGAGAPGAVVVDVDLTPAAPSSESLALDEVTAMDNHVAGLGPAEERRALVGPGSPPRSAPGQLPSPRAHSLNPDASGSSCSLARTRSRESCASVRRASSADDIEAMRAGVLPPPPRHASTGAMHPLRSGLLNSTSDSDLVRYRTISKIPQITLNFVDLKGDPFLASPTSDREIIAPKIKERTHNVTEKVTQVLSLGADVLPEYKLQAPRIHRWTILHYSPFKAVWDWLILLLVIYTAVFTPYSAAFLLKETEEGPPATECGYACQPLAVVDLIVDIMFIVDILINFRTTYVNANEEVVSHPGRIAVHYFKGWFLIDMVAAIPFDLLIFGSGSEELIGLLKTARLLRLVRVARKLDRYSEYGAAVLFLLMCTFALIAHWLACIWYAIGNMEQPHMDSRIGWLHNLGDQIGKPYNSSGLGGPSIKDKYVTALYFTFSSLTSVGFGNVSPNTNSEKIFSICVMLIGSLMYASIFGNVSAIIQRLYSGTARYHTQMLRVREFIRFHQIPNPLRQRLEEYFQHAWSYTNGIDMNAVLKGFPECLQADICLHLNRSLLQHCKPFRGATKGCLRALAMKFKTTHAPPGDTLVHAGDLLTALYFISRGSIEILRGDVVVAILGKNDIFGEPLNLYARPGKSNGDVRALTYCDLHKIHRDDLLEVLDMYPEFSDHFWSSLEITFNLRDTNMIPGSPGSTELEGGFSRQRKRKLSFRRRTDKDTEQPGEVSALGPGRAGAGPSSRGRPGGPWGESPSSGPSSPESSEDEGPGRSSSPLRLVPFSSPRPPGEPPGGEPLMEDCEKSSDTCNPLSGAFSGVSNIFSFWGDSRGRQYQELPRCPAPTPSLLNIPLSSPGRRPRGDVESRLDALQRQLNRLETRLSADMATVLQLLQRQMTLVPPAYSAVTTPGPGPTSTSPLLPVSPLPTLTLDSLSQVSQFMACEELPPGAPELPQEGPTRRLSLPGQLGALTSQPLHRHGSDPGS
Sequence of Cytochrome P450 3A4 (P08684 whole entry): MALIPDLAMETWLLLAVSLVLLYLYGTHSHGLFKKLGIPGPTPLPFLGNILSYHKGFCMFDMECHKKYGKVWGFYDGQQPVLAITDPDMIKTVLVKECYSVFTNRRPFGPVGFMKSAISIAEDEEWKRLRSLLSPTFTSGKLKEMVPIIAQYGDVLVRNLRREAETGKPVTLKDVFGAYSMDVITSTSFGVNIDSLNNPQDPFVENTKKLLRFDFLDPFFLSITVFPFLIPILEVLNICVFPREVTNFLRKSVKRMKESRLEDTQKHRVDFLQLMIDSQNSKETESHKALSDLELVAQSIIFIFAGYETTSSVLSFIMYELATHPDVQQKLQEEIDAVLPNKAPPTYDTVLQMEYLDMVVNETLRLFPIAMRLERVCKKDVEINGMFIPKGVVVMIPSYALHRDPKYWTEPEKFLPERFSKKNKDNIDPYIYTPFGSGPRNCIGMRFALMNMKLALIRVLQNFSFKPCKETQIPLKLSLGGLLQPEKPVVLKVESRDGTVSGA
Sequence of Cytochrome P450 2C19 (P33261 whole entry): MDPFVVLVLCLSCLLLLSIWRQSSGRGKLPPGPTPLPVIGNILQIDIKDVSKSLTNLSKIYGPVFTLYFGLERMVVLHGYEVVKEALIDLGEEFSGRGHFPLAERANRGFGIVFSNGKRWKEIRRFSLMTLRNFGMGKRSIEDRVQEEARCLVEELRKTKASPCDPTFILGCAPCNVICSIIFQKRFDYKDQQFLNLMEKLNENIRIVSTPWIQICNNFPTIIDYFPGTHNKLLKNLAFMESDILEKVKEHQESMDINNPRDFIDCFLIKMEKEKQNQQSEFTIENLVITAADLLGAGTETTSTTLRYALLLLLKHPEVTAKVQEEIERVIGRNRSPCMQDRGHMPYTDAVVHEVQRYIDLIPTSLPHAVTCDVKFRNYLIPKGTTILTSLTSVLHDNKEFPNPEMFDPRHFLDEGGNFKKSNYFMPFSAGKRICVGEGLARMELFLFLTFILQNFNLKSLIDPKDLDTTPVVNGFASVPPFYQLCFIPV
Sequence of Cytochrome P450 2D6 (P10635 whole entry): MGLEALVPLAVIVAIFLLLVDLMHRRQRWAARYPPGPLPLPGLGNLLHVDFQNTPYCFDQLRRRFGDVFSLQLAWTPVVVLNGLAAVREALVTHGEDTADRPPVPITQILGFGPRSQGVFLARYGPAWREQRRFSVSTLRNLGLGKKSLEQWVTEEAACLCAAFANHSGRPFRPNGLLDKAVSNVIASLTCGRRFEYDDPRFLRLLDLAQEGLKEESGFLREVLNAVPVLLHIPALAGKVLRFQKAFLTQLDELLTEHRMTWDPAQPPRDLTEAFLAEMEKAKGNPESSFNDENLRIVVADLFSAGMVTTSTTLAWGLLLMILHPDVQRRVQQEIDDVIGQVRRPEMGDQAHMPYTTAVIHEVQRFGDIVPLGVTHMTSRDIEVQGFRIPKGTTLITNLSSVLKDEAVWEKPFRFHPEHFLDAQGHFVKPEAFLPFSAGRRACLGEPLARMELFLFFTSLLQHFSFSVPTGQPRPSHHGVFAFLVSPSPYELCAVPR
Sequence of Cytochrome P450 2C9 (P11712 whole entry): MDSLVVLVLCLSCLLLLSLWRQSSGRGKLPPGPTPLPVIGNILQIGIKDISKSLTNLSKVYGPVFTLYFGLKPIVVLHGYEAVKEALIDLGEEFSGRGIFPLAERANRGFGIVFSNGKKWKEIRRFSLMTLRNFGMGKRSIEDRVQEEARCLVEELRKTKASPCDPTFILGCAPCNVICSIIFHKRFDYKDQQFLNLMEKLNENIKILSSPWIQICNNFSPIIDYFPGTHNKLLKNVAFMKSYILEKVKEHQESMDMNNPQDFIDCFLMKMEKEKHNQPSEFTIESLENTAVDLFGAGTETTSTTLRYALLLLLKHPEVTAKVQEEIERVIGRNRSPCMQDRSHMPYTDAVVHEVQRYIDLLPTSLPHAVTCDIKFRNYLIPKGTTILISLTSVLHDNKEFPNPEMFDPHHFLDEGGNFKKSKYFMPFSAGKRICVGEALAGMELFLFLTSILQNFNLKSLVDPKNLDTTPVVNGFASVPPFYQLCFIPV

On to `NC(=O)C1CCN(c2c(Cl)cncc2Cl)CC1`, for which the values for the metabolised at 0.5 h, 10 µM in data set [1] and in data set [2] were 22% and 41%, respectively. The inhibition entry in data set [3] was “Active”. Besides, the Activity entry in data set [4] is “Non-toxic”. Further, the IC50 in the data set “cells” came to 1760 nM; in data set [6] it was 910 nM; in [7], 1200 nM; in data set [8] it was 1500 nM; in data set [9], 2730 nM; in data set [10], 7.61 µM. In addition, the IC50 in [13] was over 10 µM; on Cytochrome P450 3A4, 7 µM. Besides, in data set [5], the pKa came out at 3.5. For the same compound, the solubility in data set [11] was over 1 mg/mL. Besides, in [12], the apparent permeability coefficient (Papp) stood at 36 ×10⁻⁶ cm/s. Further, the “inhibition (INH)” value against Cytochrome P450 2C9, on Cytochrome P450 1A2, against Cytochrome P450 2C8, against Cytochrome P450 2C19 and at Cytochrome P450 2D6 was “Not Active” throughout.
